Assay outcomes from PubChem.
core dimer inh – HCV core protein dimerization inhibition. TR-FRET GST/Flag-core106 dimerization, 1536-well. inhibition, % at 5 µM. 300,000 tested, 0.33% active;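 active means inhibition above the mean of all tested compounds plus 3 SD, set per screening campaign, cut at about 45% in these data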
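System – GST-tagged and Flag-tagged HCV core protein residues 1-106 · Repeats – one well for each compound · Technique – TR-FRET 671 and 617 nm emission · Doses – one concentration, 5 µM, in 0.5% DMSO · Times – 4 h, 22.5 °C incubation · Also added – Eu donor and XL665 acceptor anti-tag antibodies · Measure – percent inhibition of core106 dimerization signal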
PfM18AAP inh-1 – PfM18AAP enzyme inhibition. recombinant PfM18AAP, H-Glu-NHMec fluorogenic cleavage. inhibition, % at 7.35 µM. 290,000 tested, 1.2% active. AID 1822;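 active means inhibition above the campaign mean inhibition over all tested compounds plus 3 SD, cut at about 28% in these data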;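 further: 0% = plate median of test compound wells and 100% = 2 mM ZnCl2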
NS3 helicase inh – blocks Hepatitis C virus NS3 helicase unwinding | NS3 helicase DNA unwinding, Cy5 molecular beacon fluorescence | 290,000 tested, 0.56% active | inhibition, % at 10.9 µM;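 active means inhibition above the mean of all tested compounds plus 3 SD, set per campaign, cut at about 35% in these data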;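 further: 0% = DMSO wells and 100% = thioflavine S control wells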
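assay system = NS3 helicase fragment of HCV | buffer or medium = MOPS pH 6.5, MgCl2, DTT, Tween20, BSA | timing = 60 min unwinding reaction at 25 °C after ATP addition | signal = Cy5 beacon fluorescence read at start and 1 h | read-out basis = % inhibition of unwinding | control set = low DMSO, high thioflavine S at 110 µM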
EBNA-1 inh – blocks EBNA-1 binding to DNA; EBNA-1 DNA binding, fluorescence polarization; inhibition, % at 14.8 µM; 300,000 tested, 0.34% active; AID 1950; in the data active means inhibition above about 28%
ALR inh – inhibitors of human sulfhydryl oxidase ALR; purified ALR, DTT oxidation, H2O2 HRP-luminol luminescence; 290,000 tested, 3.8% active; AID 485317; inhibition, % (concentration not given with the values); P55789;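 active means mean replicate inhibition above about 79%, with every replicate also reaching it, limit read from the data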
Target sequence (P55789 whole entry, looked up): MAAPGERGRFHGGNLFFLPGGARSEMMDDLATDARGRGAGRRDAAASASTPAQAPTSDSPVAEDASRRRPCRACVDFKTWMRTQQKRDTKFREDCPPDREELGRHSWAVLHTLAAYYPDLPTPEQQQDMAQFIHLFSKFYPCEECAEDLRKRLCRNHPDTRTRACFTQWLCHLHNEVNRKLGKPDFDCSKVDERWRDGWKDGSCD
ZTA DNA inh – counter-screen for EBNA-1 inhibitors: inhibitors of Epstein-Barr virus ZTA; ZTA-DNA binding, fluorescence polarization; inhibition, % at 11 µM; 320,000 tested, 0.15% active; AID 2234; in the data active means inhibition above about 33%
Target sequence (P03206 whole entry, looked up): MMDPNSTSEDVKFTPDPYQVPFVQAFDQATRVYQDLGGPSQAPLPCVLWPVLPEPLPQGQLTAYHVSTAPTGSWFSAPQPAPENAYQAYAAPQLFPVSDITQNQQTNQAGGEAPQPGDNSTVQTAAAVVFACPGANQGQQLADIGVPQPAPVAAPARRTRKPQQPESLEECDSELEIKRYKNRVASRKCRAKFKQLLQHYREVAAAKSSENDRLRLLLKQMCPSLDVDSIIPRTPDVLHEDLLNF
NS3 helicase cf – confirmation of Hepatitis C virus NS3 helicase inhibitors | inhibition, % at 10.9 µM | 1,600 tested, 31% active | NS3 helicase DNA unwinding, Cy5 molecular beacon fluorescence | AID 1943 | shares compounds with NS3 helicase inh;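 active means inhibition above the mean of all tested compounds plus 3 SD, cutoff set per campaign, cut at about 36% in these data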
DNA FID counter – intercalator displacement, NS3 helicase counter-screen; inhibition, % at 7.9 µM; AID 1945; 1,600 tested, 4% active; DNA fluorescent intercalator displacement, fluorescence; shares compounds with NS3 helicase inh; in the data active means inhibition above about 37%;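 further: 0% = vehicle and 100% = reference compound; higher means more displacement of ethidium bromide from the DNA hairpin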
PfM18AAP inh-2 – PfM18AAP inhibition, confirmation. shares compounds with PfM18AAP inh-1. recombinant PfM18AAP, H-Glu-NHMec fluorogenic cleavage. inhibition, % at 7.35 µM. 2,400 tested, 28% active. AID 2170;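 active means mean inhibition over replicate wells above the hit cutoff set for the earlier primary screen, cut at about 29% in these data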;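 further: 0% = median of test compound wells and 100% = 2 mM ZnCl2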
CTSL1 confirm – Cathepsin L (human) inhibition, confirmation | shares compounds with PfM18AAP inh-1 | purified cathepsin L1, Z-Leu-Arg-MCA fluorescence | inhibition, % at 5.96 µM | 2,400 tested, under 10 active | AID 2178;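 active means average inhibition across replicates above the hit cutoff set in the earlier primary screen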;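 further: 0% = median of test compound wells and 100% = Z-Phe-Ala-diazomethylketone 1 µM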
EBNA-1 confirm – EBNA-1 (EBV) inhibition, confirmation; Recombinant EBNA-1 DBD, Cy5-DNA fluorescence polarization; inhibition, % at 14.8 µM; shares compounds with EBNA-1 inh; 830 tested, 35% active;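 active means mean inhibition across replicates above a set limit taken from the earlier primary screen, cut at about 28% in these data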;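 further: plate controls were EBNA-1 protein with DMSO for no effect and wells lacking EBNA-1 for full effect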
ZTA DNA inh trip – blocks Epstein-Barr virus ZTA in triplicate, EBNA-1 counter-screen. shares compounds with EBNA-1 inh. Zta-ZRE DNA binding, Cy5 fluorescence polarization. inhibition, % at 11.1 µM. 830 tested, under 10 active. AID 2328;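 active means mean inhibition over triplicates above a set limit taken from the primary EBNA-1 screen, cut at about 37% in these data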;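 further: purified full length Zta protein with Cy5 labeled ZRE DNA probe; 0% = Zta with DMSO and 100% = wells lacking Zta protein; inhibitors lower polarization by freeing the labeled DNA probe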
ZTA inh confirm – confirmation of Epstein-Barr virus ZTA DNA binding inhibitors; shares compounds with ZTA DNA inh; Zta-ZRE DNA binding, fluorescence polarization; inhibition, % at 11.1 µM; 320 tested, 30% active; AID 2361;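 active means mean inhibition across triplicate runs above the hit threshold derived for the original primary screen, cut at about 33% in these data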;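 further: 0% = Zta with DMSO and 100% = wells lacking Zta protein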
EBNA1 counter – blocks EBNA-1 DNA binding in ZTA counter-screen | shares compounds with ZTA DNA inh | fluorescence polarization | inhibition, % at 14.8 µM | 320 tested, under 10 active | AID 2362; call rule not given here
Active calls of the source: *; · = no result given; + = active, no number. Shown are actives, neighbours in structure and some others; about 5.2% of the full set was active somewhere.

SMILES	core dimer inh	PfM18AAP inh-1	NS3 helicase inh	EBNA-1 inh	ALR inh	ZTA DNA inh	NS3 helicase cf	DNA FID counter	others
Cc1cc(C)nc(SCC(=O)c2ccc(C)c(C)c2)n1	1	-9	2	7	7	-8	·	·
Cc1ccc(-n2cccc2/C=C2/C(=N)N3C(=NC2=O)SN=C3S(C)(=O)=O)cc1Cl	39	-9	49*	32*	21	15	64*	11	EBNA-1 confirm=15;ZTA DNA inh trip=6
Cc1cccc(Cl)c1NNC(=O)Nc1c([N+](=O)[O-])c(C)nn1C	-6	-1	-31	10	3	-11	·	·
COc1ccc(C(NC(=O)/C=C\c2ccco2)c2ccc(OC)c(OC)c2)cc1 (centres undefined)	8	-37	37*	39*	-6	-5	-10	-35	EBNA-1 confirm=1;ZTA DNA inh trip=16
CC(Oc1ccccc1F)C(=O)NNC(=O)c1ccc(F)c(S(=O)(=O)N2CCOCC2)c1 (centres undefined)	·	-5	10	·	-14	·	·	·
O=C(CSc1nc(=O)n(CCCN2CCOCC2)c2c1CCCC2)Nc1ccc(F)cc1	0	·	·	7	28	-1	·	·
O=C(O)CC(C(=O)O)N1C(=O)/C(=C/c2ccc(-c3nc4ccccc4s3)o2)SC1=S (centres undefined)	8	14	67*	21	49	59*	67*	-2	ZTA inh confirm=64*;EBNA1 counter=-3
CC1CC(C)(C)CC2(C1)NC(=O)N(CC(=O)Nc1cc([N+](=O)[O-])ccc1F)C2=O (centres undefined)	·	·	·	·	-2	-8	·	·
O=C(O)c1ccc(-c2ccc(/C=c3/sc4nc5ccccc5n4c3=O)o2)cc1Cl	10	18	63*	-5	8	34*	60*	24	ZTA inh confirm=53*;EBNA1 counter=-4
O=c1c(O)cccc2cc(O)c(O)c(O)c12	-16	48*	53*	-5	100*	33*	108*	13	ZTA inh confirm=26;EBNA1 counter=14
Cc1cc2oc(=O)cc(-c3cc4ccccc4o3)c2cc1O	23	58*	39*	-2	·	-7	-4	6	PfM18AAP inh-2=-21;CTSL1 confirm=-4
Cc1cc(C)cc(C(=O)NC(=S)Nc2cccnc2)c1	3	10	-4	6	16	-5	·	·
COC(=O)c1ccccc1NC(=O)CN1C(=O)CSC1=O	-1	10	5	-7	3	4	·	·
Cc1ccc(S(=O)(=O)NC(=O)Nc2ccc(N(C)C)cc2)cc1	-155	43*	51*	+	86*	+	70*	23	PfM18AAP inh-2=-26;CTSL1 confirm=4
O=C(NCc1cccnc1)Nc1ccccc1C(F)(F)F	0	-2	-6	15	-6	-10	·	·
Cc1cc2nc3ccc(=[N+](C)C)cc-3sc2cc1N	·	36*	58*	·	·	·	78*	107*	PfM18AAP inh-2=-18;CTSL1 confirm=10
Oc1ccc(N=Nc2ccccc2C(F)(F)F)c2cccnc12	5	2	49*	95*	-5	5	0	3	EBNA-1 confirm=-1;ZTA DNA inh trip=2
CCn1c(C)nc2cc(C(=O)NNC(=S)Nc3ccc(C)cc3)ccc21	0	40*	0	2	86*	-13	·	·	PfM18AAP inh-2=-52;CTSL1 confirm=-1
C#CCOc1c(/C=C\c2nc(O)c([N+](=O)[O-])c(=O)[nH]2)cc(Br)cc1OC	33	7	45*	-4	·	50*	26	4	ZTA inh confirm=27;EBNA1 counter=-14
Nc1ccc(Br)c2c1C(=O)c1ccccc1C2=O	-18	3	-1	-9	-4	-8	·	·
COc1ccc(C(=O)N/N=C/c2c[nH]c3ccccc23)cc1	-18	7	24	-9	12	9	·	·
CCOc1ccc(/C=C2\SC(=S)N(CCC(=O)Nc3ccccc3C(=O)O)C2=O)cc1	7	-2	19	4	9	-12	·	·
CCCCn1c(N)c(N(CCC(C)C)C(=O)c2cc(-c3ccco3)nc3ccccc23)c(=O)[nH]c1=O	49*	-34	41*	51*	9	-3	9	3	EBNA-1 confirm=-16;ZTA DNA inh trip=3
COc1cc(C(=O)NCC(=O)NC(C)CCc2ccccc2)cc(OC)c1OC (centres undefined)	-6	-16	2	2	-1	-1	·	·
NC(=O)CC1Nc2cccc3cccc(c23)NC1=O (centres undefined)	-24	52*	61*	12	27	-1	-7	24	PfM18AAP inh-2=-52;CTSL1 confirm=1
SMILES	core dimer inh	PfM18AAP inh-1	NS3 helicase inh	EBNA-1 inh	ALR inh	ZTA DNA inh	NS3 helicase cf	DNA FID counter	others
COc1ccc(S(=O)(=O)Nc2ccc(S(=O)(=O)Nc3cc(C)nc(C)n3)cc2)cc1OC	1	2	3	-2	-3	2	·	·
CCN(CC(=O)Nc1ccc(NC(C)=O)cc1)C(=O)c1ccc(N2CCC(C)CC2)c([N+](=O)[O-])c1	·	·	·	·	6	-15	·	·
Oc1ccc(/C=N/N(Cc2ccccc2)c2ccccc2)c(O)c1O	·	50*	71*	·	·	·	-13	22	PfM18AAP inh-2=-19;CTSL1 confirm=-2
Nc1c(C(=O)Nc2ccccc2)sc2nc(-c3ccco3)ccc12	8	13	83*	54*	-10	19	14	6	EBNA-1 confirm=59*;ZTA DNA inh trip=11
Cc1cc(C(=O)N/N=C/c2ccc(O)c(O)c2O)c(C)n1-c1ccccc1	·	49*	46*	·	·	·	-14	5	PfM18AAP inh-2=18;CTSL1 confirm=-3
CNC(=O)C1C(=S)NC(N)=C(C#N)C1c1ccccc1 (centres undefined)	0	47*	3	10	24	11	·	·	PfM18AAP inh-2=23;CTSL1 confirm=0
Nc1c(C(=O)Nc2ccccc2)sc2nc(-c3cccnc3)ccc12	-4	26	14	-11	-3	5	·	·
O=c1[nH]c(/C=C\c2cccc(Cl)c2)nc(O)c1[N+](=O)[O-]	5	10	36*	3	98*	40*	-12	1	ZTA inh confirm=38*;EBNA1 counter=4
O=C(O)c1cc(-c2cccs2)nn1-c1cccc(Cl)c1	8	-5	7	0	-2	4	·	·
